In ChEMBL document CHEMBL4118042, “Cucurbitane Glucosides from the Crude Extract of Siraitia grosvenorii with Moderate Effects on PGC-1α Promoter Activity” (J Nat Prod, 2017) one finds fold change (FC) and Activity data, which are given here for 6 molecules.

Common to all, as to format: cell-based
The target in assay [1] is T1, Peroxisome proliferator-activated receptor gamma coactivator 1-alpha (Homo sapiens) (UniProt Q9UBK2).
T1 sequence (whole entry): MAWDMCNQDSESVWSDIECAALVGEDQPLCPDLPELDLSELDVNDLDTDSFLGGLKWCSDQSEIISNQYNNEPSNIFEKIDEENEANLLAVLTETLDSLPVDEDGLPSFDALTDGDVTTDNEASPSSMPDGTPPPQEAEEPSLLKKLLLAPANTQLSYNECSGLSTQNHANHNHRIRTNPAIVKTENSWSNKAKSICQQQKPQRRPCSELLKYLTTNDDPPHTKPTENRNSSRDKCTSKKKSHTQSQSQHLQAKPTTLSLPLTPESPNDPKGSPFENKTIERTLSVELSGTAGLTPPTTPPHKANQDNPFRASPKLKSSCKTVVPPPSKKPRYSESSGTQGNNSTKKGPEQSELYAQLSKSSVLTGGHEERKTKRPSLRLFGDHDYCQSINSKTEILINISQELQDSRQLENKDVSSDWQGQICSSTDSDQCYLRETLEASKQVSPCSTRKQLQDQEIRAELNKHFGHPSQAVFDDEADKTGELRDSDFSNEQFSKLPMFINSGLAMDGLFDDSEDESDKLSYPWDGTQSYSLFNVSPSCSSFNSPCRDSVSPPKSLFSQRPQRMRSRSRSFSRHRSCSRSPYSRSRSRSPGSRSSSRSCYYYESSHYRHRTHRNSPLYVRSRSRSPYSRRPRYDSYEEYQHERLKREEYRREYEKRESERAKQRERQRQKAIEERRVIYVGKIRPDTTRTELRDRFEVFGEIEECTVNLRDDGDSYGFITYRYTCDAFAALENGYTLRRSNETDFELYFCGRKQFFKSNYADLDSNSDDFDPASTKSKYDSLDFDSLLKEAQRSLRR
As to the kind of experiment: Activation of PGC1alpha transcriptional activity (unknown origin) expressed in HEK293 cells at 100 nM after 24 hrs by luciferase reporter gene assay relative to control. An outline of the steps: (§1)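 HEK293 cells stably carrying a luciferase reporter driven by the PGC-1α promoter, grown in high-glucose DMEM with 10% FBS, penicillin and streptomycin at 37 °C in 5% CO2. About 2800 cells per well; after 24 h, compound added at final 10 or 20 μM, or forskolin 5 μM or dexamethasone 100 nM, with equal DMSO as blank. Incubated overnight, then luciferase substrate added and luminescence read. Values normalized to DMSO (100%), mean ± SEM, Student's t test.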
Background: Reporter assays use an easily measured gene product as a stand-in for the process of interest.

Assay [2] addresses T1, Peroxisome proliferator-activated receptor gamma coactivator 1-alpha (Homo sapiens). The assay is described as follows: Activation of PGC1alpha transcriptional activity (unknown origin) expressed in HEK293 cells at 100 nM after overnight incubation by luciferase reporter gene assay relative to control. An outline of the steps: as §1
The target is the same in assay [3]. The assay is described as follows: Activation of PGC1alpha transcriptional activity (unknown origin) expressed in HEK293 cells at 20 uM after overnight incubation by luciferase reporter gene assay relative to control. An outline of the steps:
as §1

Assay [4] shares this target. As to the kind of experiment: Activation of PGC1alpha transcriptional activity (unknown origin) expressed in HEK293 cells at 10 uM after overnight incubation by luciferase reporter gene assay relative to control. An outline of the steps: as §1
Assay [5] has the same target. As to the kind of experiment: Activation of PGC1alpha transcriptional activity (unknown origin) expressed in HEK293 cells at 5 uM after 24 hrs by luciferase reporter gene assay relative to control.
Assay [6] shares this target. As to the kind of experiment: Activation of PGC1alpha transcriptional activity (unknown origin) expressed in HEK293 cells at 5 uM after overnight incubation by luciferase reporter gene assay relative to control. In a few lines:
as §1

In turn, `C[C@@H]1C[C@H]2[C@@H]3CCC4=CC(=O)C=C[C@]4(C)[C@@]3(F)[C@@H](O)C[C@]2(C)[C@@]1(O)C(=O)CO` gave a fold change (FC) in assay [1] of 1.7. The same molecule showed an Activity in assay [2] of 172%.

Regarding `C[C@H](CC[C@@H](O[C@@H]1O[C@H](CO)[C@@H](O)[C@H](O)[C@H]1O[C@@H]1O[C@H](CO)[C@@H](O)[C@H](O)[C@H]1O)C(C)(C)O)[C@H]1CC[C@@]2(C)[C@@H]3CC=C4[C@@H](CC[C@H](O[C@@H]5O[C@H](CO[C@@H]6O[C@H](CO)[C@@H](O)[C@H](O)[C@H]6O)[C@@H](O)[C@H](O)[C@H]5O)C4(C)C)[C@]3(C)C(=O)C[C@]12C`, the Activity in assay [3] was determined as 132%; in assay [4], 129%.

For `C[C@H](CC[C@@H](O[C@@H]1O[C@H](CO)[C@@H](O)[C@H](O)[C@H]1O[C@@H]1O[C@H](CO)[C@@H](O)[C@H](O)[C@H]1O)C(C)(C)O)[C@H]1CC[C@@]2(C)[C@@H]3C(=O)C=C4[C@@H](CC[C@H](O[C@@H]5O[C@H](CO)[C@@H](O)[C@H](O)[C@H]5O)C4(C)C)[C@]3(C)[C@H](O)C[C@]12C`, the Activity in assay [3] stood at 122%; in assay [4], 97.8%.

Consider `C[C@H](CC[C@@H](O[C@@H]1O[C@H](CO)[C@@H](O)[C@H](O)[C@H]1O[C@@H]1O[C@H](CO)[C@@H](O)[C@H](O)[C@H]1O)C(C)(C)O)[C@H]1CC[C@@]2(C)[C@@H]3CC=C4[C@@H](CC[C@H](O[C@@H]5O[C@H](CO)[C@@H](O)[C@H](O)[C@H]5O)C4(C)C)[C@]3(C)C(=O)C[C@]12C`, for which the Activity is 123% in assay [3] and 107% in assay [4].

In assay [5], `C=C[C@@]1(C)CC(=O)[C@]2(O)[C@@]3(C)[C@@H](O)CCC(C)(C)[C@@H]3[C@H](O)[C@H](OC(C)=O)[C@@]2(C)O1` returned a fold change (FC) of 1.4. Further, in assay [6], the Activity came to 145%.

As for `C[C@H](CC[C@@H](O[C@@H]1O[C@H](CO)[C@@H](O)[C@H](O)[C@H]1O[C@@H]1O[C@H](CO)[C@@H](O)[C@H](O)[C@H]1O)C(C)(C)O)[C@H]1CC[C@@]2(C)[C@@H]3C(=O)C=C4[C@@H](CC[C@H](O[C@@H]5O[C@H](CO[C@@H]6O[C@H](CO)[C@@H](O)[C@H](O)[C@H]6O)[C@@H](O)[C@H](O)[C@H]5O)C4(C)C)[C@]3(C)[C@H](O)C[C@]12C`, the Activity turned out to be 126% in assay [3] and 105% in assay [4].
